Measurements as given in ChEMBL document CHEMBL1799979, “Antifolate and antiproliferative activity of 6,8,10-triazaspiro[4.5]deca-6,8-dienes and 1,3,5-triazaspiro[5.5]undeca-1,3-dienes” (Bioorg Med Chem, 2010).

Assays:
[1] = system: A549; experiment: Antiproliferative activity against human A549 cells after 72 hrs by fluorometric microculture cytotoxicity assay; details: A549, 72 h
[2] = molecular target: T1, Dihydrofolate reductase (Bos taurus, UniProt P00376); experiment: Inhibition of bovine liver DHFR using dihydrofolic acid substrate by UV-visible spectrophotometry
T1 sequence (P00376 whole entry): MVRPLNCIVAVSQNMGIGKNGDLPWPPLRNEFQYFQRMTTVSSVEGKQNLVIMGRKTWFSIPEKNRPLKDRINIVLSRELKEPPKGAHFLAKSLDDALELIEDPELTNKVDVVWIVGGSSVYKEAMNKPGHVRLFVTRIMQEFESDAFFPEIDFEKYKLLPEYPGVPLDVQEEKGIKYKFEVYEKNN

[3] = system: A549; experiment: Growth inhibition of human A549 cells assessed as cell growth at 270 nM after 72 hrs by fluorometric microculture cytotoxicity assay in presence of 100 uM hypoxanthine relative to untreated control; assay type: functional; parameters: scale not given: the % may be the effect or the level left
How it was run: (§1)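 A549 cells were seeded and incubated 24 h, then medium was swapped for medium holding a fixed compound concentration alone, or with 20 µM thymidine, 100 µM hypoxanthine, or both. Twelve wells were used per solution, with solvent-matched controls. After 72 h, cells were PBS-washed, given FDA 2 µg/mL for 45 min at 37 °C, and fluorescence read at ex 485/em 535 nm. Growth is relative to control, as mean (SEM), n = 3.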

[4] = system: A549; experiment: Growth inhibition of human A549 cells assessed as cell growth at 270 nM after 72 hrs by fluorometric microculture cytotoxicity assay in presence of 20 uM thymidine relative to untreated control; assay type: functional; parameters: scale not given: the % may be the effect or the level left
How it was run: as §1

[5] = system: A549; experiment: Growth inhibition of human A549 cells assessed as cell growth at 270 nM after 72 hrs by fluorometric microculture cytotoxicity assay in presence of 100 uM hypoxanthine and 20 uM thymidine relative to untreated control; assay type: functional; parameters: scale not given: the % may be the effect or the level left
How it was run: as §1

[6] = system: A549; experiment: Growth inhibition of human A549 cells assessed as cell growth at 270 nM after 72 hrs by fluorometric microculture cytotoxicity assay relative to untreated control; assay type: functional; details: A549, 72 h, read-out: Activity
How it was run: as §1

[7] = system: A549; experiment: Growth inhibition of human A549 cells assessed as cell growth at 370 nM after 72 hrs by fluorometric microculture cytotoxicity assay in presence of 100 uM hypoxanthine relative to untreated control; assay type: functional; parameters: scale not given: the % may be the effect or the level left
How it was run: as §1

[8] = system: A549; experiment: Growth inhibition of human A549 cells assessed as cell growth at 370 nM after 72 hrs by fluorometric microculture cytotoxicity assay in presence of 20 uM thymidine relative to untreated control; assay type: functional; parameters: scale not given: the % may be the effect or the level left
How it was run: as §1

[9] = system: A549; experiment: Growth inhibition of human A549 cells assessed as cell growth at 370 nM after 72 hrs by fluorometric microculture cytotoxicity assay in presence of 100 uM hypoxanthine and 20 uM thymidine relative to untreated control; assay type: functional; parameters: scale not given: the % may be the effect or the level left
How it was run: as §1

[10] = system: A549; experiment: Growth inhibition of human A549 cells assessed as cell growth at 370 nM after 72 hrs by fluorometric microculture cytotoxicity assay relative to untreated control; assay type: functional; details: A549, 72 h, read-out: Activity
How it was run: as §1

[11] = system: A549; experiment: Growth inhibition of human A549 cells assessed as cell growth at 6.4 uM after 72 hrs by fluorometric microculture cytotoxicity assay in presence of 100 uM hypoxanthine relative to untreated control; assay type: functional; parameters: scale not given: the % may be the effect or the level left
How it was run: as §1

[12] = system: A549; experiment: Growth inhibition of human A549 cells assessed as cell growth at 6.4 uM after 72 hrs by fluorometric microculture cytotoxicity assay in presence of 20 uM thymidine relative to untreated control; assay type: functional; parameters: scale not given: the % may be the effect or the level left
How it was run: as §1

[13] = system: A549; experiment: Growth inhibition of human A549 cells assessed as cell growth at 6.4 uM after 72 hrs by fluorometric microculture cytotoxicity assay in presence of 100 uM hypoxanthine and 20 uM thymidine relative to untreated control; assay type: functional; parameters: scale not given: the % may be the effect or the level left
How it was run: as §1

[14] = system: A549; experiment: Growth inhibition of human A549 cells assessed as cell growth at 6.4 uM after 72 hrs by fluorometric microculture cytotoxicity assay relative to untreated control; assay type: functional; details: A549, 72 h, read-out: Activity
How it was run: as §1

Row | IC50 [2] [nM] | Structure (SMILES) | IC50 [1] [nM] | other results
1 | 10.1 | NC1=NC2(CCCC2)N(OCCCOc2ccc(F)cc2)C(N)=N1 | 58.8 | 
2 | 8.4 | NC1=NC2(CCCC2)N(OCCCOc2ccc([N+](=O)[O-])cc2)C(N)=N1 | 65.8 | 
3 | 9.5 | Cc1ccc(OCCCON2C(N)=NC(N)=NC23CCCC3)cc1 | 48.1 | 
4 | 15.4 | NC1=NC2(CCCCC2)N(OCCCOc2ccc(F)cc2)C(N)=N1 | 59.2 | 
5 | 13.8 | NC1=NC2(CCCCC2)N(OCCCOc2ccc(Cl)cc2)C(N)=N1 | 49.6 | 
6 | 14.7 | NC1=NC2(CCCCC2)N(OCCCOc2ccc([N+](=O)[O-])cc2)C(N)=N1 | 329 | 
7 | 17.5 | Cc1ccc(OCCCON2C(N)=NC(N)=NC23CCCCC3)cc1 | 83.3 | 
8 | 6.1 | COc1ccc(OCCCON2C(N)=NC(N)=NC23CCCCC3)cc1 | 51.6 | 
9 | 9.7 | N#Cc1ccc(OCCCON2C(N)=NC(N)=NC23CCCCC3)cc1 | 116 | 
10 | 13.3 | CC(=O)c1ccc(OCCCON2C(N)=NC(N)=NC23CCCCC3)cc1 | 145 | 
11 | 5.6 | NC1=NC2(CCCCC2)N(OCCCOc2ccc(S(N)(=O)=O)cc2)C(N)=N1 | 166 | 

More lines, now with the values behind:

Row | Structure (SMILES) | IC50 [2] [nM] | IC50 [1] [nM] | other results
12 | NC1=NC2(CCCC2)N(OCCCOc2ccccc2)C(N)=N1 |  | 40.2 | 
13 | Cl.NC1=NC2(CCCC2)N(OCCCOc2ccc(Cl)cc2)C(N)=N1 | 7.2 | 27.1 | Activity [3]: 14.3%; Activity [4]: 68%; Activity [5]: 90%; growth at 0.27 µM [6]: 15.2%
14 | CC(C)(C)c1ccc(OCCCON2C(N)=NC(N)=NC23CCCC3)cc1 | 17 | 160 | 
15 | COc1ccc(OCCCON2C(N)=NC(N)=NC23CCCC3)cc1 | 11.2 | 59.1 | 
16 | N#Cc1ccc(OCCCON2C(N)=NC(N)=NC23CCCC3)cc1 | 7.6 | 60.7 | 
17 | CC(=O)c1ccc(OCCCON2C(N)=NC(N)=NC23CCCC3)cc1 | 9.2 | 59.8 | 
18 | NC1=NC2(CCCCC2)N(OCCCOc2ccccc2)C(N)=N1 |  | 69.7 | 
19 | CC(C)(C)c1ccc(OCCCON2C(N)=NC(N)=NC23CCCCC3)cc1 | 21.5 | 496 | 
20 | CN(Cc1cnc2nc(N)nc(N)c2n1)c1ccc(C(=O)N[C@@H](CCC(=O)O)C(=O)O)cc1 [METHOTREXATE] |  | 37.4 | Activity [7]: 16%; Activity [8]: 77.3%; Activity [9]: 96.6%; growth at 0.37 µM [10]: 14.3%
21 | Nc1nc2[nH]cc(CCc3ccc(C(=O)N[C@@H](CCC(=O)O)C(=O)O)cc3)c2c(=O)[nH]1 [PEMETREXED] |  |  | Activity [11]: 12.6%; Activity [12]: 84.5%; Activity [13]: 99.3%; growth at 6.4 µM [14]: 11.7%
